Experiments:
[1] = test system: CDK2 and CDK1; details: no cyclins present; ref Wood et al., 2019; cited from earlier work
[2] = molecular target: CDK11 Gly223Ser (Homo sapiens, UniProt P21127, G579S); test: ITC binding of OTS964 to CDK11 Gly223Ser
[3] = molecular target: CDK2 Ala144Gly (A144G) (Homo sapiens, UniProt P24941, A144G); test: ITC binding of OTS964 to CDK2 Ala144Gly
How it was run: (§1)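 Human CDK2 (res. 1–298, wild-type or point mutant) is expressed as a GST-PreScission fusion with yeast CAK1 in E. coli BL21(DE3), then tag-cleaved and gel-filtered, with no cyclin. ITC at 25°C in 25 mM HEPES pH 7.5, 250 mM NaCl, 1 mM DTT, 2.0% DMSO: 2250 μM test compound into 150 μM kinase, 38×1 μL injections 180 s apart.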

[4] = molecular target: CDK2 Phe80Met (F80M) (Homo sapiens, UniProt P24941, F80M); test: ITC binding of OTS964 to CDK2 Phe80Met
How it was run: as §1

[5] = molecular target: CDK11 Glu89Gly (E89G) (Homo sapiens, UniProt P21127, E445G); test: ITC binding of OTS964 to CDK11 Glu89Gly
CDK11 Glu89Gly (E89G), sequence (P21127 428-736 E445G): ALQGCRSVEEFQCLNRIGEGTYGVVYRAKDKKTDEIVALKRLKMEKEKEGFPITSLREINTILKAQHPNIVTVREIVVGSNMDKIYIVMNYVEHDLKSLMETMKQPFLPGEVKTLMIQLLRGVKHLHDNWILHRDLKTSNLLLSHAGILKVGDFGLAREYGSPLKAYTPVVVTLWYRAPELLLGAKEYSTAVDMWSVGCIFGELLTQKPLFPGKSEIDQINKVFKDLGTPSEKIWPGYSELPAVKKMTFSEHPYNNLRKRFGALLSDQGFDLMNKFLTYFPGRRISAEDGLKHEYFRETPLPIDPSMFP

[6] = test system: tumor cell lines harbouring FBXW7−/− mutations; details: FBXW7−/− versus FBXW7 wild-type tumor cell lines; ref O’Brien et al. (2022); cited from earlier work
[7] = molecular target: CDK2-cyclin A Gly11Glu (G11E) (Homo sapiens, UniProt P24941, G11E); test: ITC binding of OTS964 to CDK2 Gly11Glu-cyclin A
[8] = molecular target: CDK2 Gly11Glu (G11E) (Homo sapiens, UniProt P24941, G11E); test: ITC binding of OTS964 to CDK2 Gly11Glu
How it was run: as §1

[9] = molecular target: CDK2 Wild-type (Homo sapiens, UniProt P24941); test: ITC binding of OTS964 to CDK2 wild-type
How it was run: as §1

[10] = molecular target: CDK2-cyclin A Ala144Gly (A144G) (Homo sapiens, UniProt P24941, A144G); test: ITC binding of OTS964 to CDK2 Ala144Gly-cyclin A
[11] = molecular target: CDK11 Gly223Ala (G223A) (Homo sapiens, UniProt P21127, G579A); test: ITC binding of OTS964 to CDK11 Gly223Ala
CDK11 Gly223Ala (G223A), sequence (P21127 428-736 G579A): as the sequence (P21127 428-736 E445G) above, with G18E, G152A counted along it

[12] = test system: other CDKs; details: ref Lin et al., 2019, cited from earlier work
[13] = molecular target: CDK11 Met160Phe (M160F) (Homo sapiens, UniProt P21127, M516F); test: ITC binding of OTS964 to CDK11 Met160Phe
CDK11 Met160Phe (M160F), sequence (P21127 428-736 M516F): as the sequence (P21127 428-736 E445G) above, with G18E, M89F counted along it

[14] = molecular target: CDK11 G223A/E89G/M160F (Homo sapiens, UniProt P21127, E445G/G579A/M516F); test: ITC binding of OTS964 to CDK11 triple mutant
CDK11 G223A/E89G/M160F, sequence (P21127 428-736 E445G/M516F/G579A): as the sequence (P21127 428-736 E445G) above, with M89F, G152A counted along it

[15] = molecular target: CDK2-cyclin A Wild-type (Homo sapiens, UniProt P24941); test: ITC binding of OTS964 to CDK2-cyclin A wild-type; details: for Kd: mean ± SD
[16] = molecular target: CDK11 Wild-type (CDK11B residues 72–380) (Homo sapiens, UniProt P21127); test: ITC binding of OTS964 to CDK11 wild-type
CDK11 Wild-type (CDK11B residues 72–380), sequence (P21127 428-736): as the sequence (P21127 428-736 E445G) above, with G18E counted along it

[17] = molecular target: CDK2-cyclin A Phe80Met (F80M) (Homo sapiens, UniProt P24941, F80M); test: ITC binding of OTS964 to CDK2 Phe80Met-cyclin A
[18] = test system: CDK7; details: KINOMEscan panel of CDKs; ref Lin et al., 2019; cited from earlier work
[19] = ITC, CDK2 Gly11Glu with cyclin A
[20] = ITC, CDK2 Ala144Gly with cyclin A
[21] = ITC, CDK2 wild-type with cyclin A
[22] = ITC, CDK2 Phe80Met with cyclin A

CDK11 Gly223Ser, sequence (P21127 428-736 G579S): as the sequence (P21127 428-736 E445G) above, with G18E, G152S counted along it

In the case of `Cc1ncc(-c2ccnc(Nc3ccc(S(C)(=O)=O)cc3)n2)n1C(C)C` [AZD5438], the “difference in affinity between CDK2 and CDK1” value [1] is given as ~ 170 X.
In the case of `Cc1cc(O)c(-c2ccc(C(C)CN(C)C)cc2)c2c1[nH]c(=O)c1sccc12` (stereo not drawn) [OTS964], the Kd [2] is reported as 853 ± 56 nM, the Kd [3] is reported as 16000 ± 4600 nM and the “N (sites)” value ([3]; ITC, 25°C, CDK2 Ala144Gly, no cyclin) is reported as 0.554 sites. For the same compound, the ΔH ([3]; ITC, CDK2 Ala144Gly, no cyclin) was -10.6 ± 1.2 kcal/mol, the ΔS ([3]; ITC, CDK2 Ala144Gly, no cyclin) was −13.4 ± 4.5 cal/mol/K and the ΔG ([3]; ITC, CDK2 Ala144Gly, no cyclin, ΔG = ΔH − TΔS) was -6.56 ± 0.17 kcal/mol. The Kd [4] was 32400 ± 1900 nM, the “N (sites)” value ([4]; ITC, 25°C, CDK2 Phe80Met, no cyclin) was 0.804 sites and the ΔS ([4]; ITC, CDK2 Phe80Met, no cyclin) was −19.1 ± 1.1 cal/mol/K. For the same compound, the ΔG ([4]; ITC, CDK2 Phe80Met, no cyclin, ΔG = ΔH − TΔS) was 17.5 ± 0.6 kcal/mol, the Kd [5] was 50.9 ± 3.3 nM and the “sensitivity to OTS964 treatment” value [6] was “more sensitive”. The Kd [7] was 621 ± 16 nM, the “N (sites)” value ([7]; ITC, 25°C, CDK2 Gly11Glu with cyclin A) was 1.16 sites and the ΔH [7, 19] was -7.13 ± 0.21 kcal/mol. The ΔS [7, 19] was 4.48 ± 0.76 cal/mol/K, the ΔG ([7]; ITC, CDK2 Gly11Glu with cyclin A, ΔG = ΔH − TΔS) was -8.47 ± 0.02 kcal/mol and the Kd [8] was 6820 ± 530 nM. For the same compound, the “N (sites)” value ([8]; ITC, 25°C, CDK2 Gly11Glu, no cyclin) was 0.866 sites, the ΔH ([8]; ITC, CDK2 Gly11Glu, no cyclin) was -9.45 ± 0.32 kcal/mol and the ΔS ([8]; ITC, CDK2 Gly11Glu, no cyclin) was −8.05 ± 1.23 cal/mol/K. For the same compound, the ΔG ([8]; ITC, CDK2 Gly11Glu, no cyclin, ΔG = ΔH − TΔS) was -7.05 ± 0.05 kcal/mol, the Kd [9] was 16300 ± 1700 nM and the “weaker binding than monomeric CDK11” value ([9]; ITC KD, CDK2 without cyclin vs monomeric CDK11) was ~ 250 fold. The “N (sites)” value ([9]; ITC, 25°C, CDK2 wild-type, no cyclin) was 0.704 sites, the ΔH ([9]; ITC, CDK2 wild-type, no cyclin) was -9.12 ± 0.60 kcal/mol and the ΔS ([9]; ITC, CDK2 wild-type, no cyclin) was −8.66 ± 1.80 cal/mol/K. The ΔG ([9]; ITC, CDK2 wild-type, no cyclin, ΔG = ΔH − TΔS) was -6.54 ± 0.06 kcal/mol, the Kd [10] was 3030 ± 150 nM and the “N (sites)” value ([10]; ITC, 25°C, CDK2 Ala144Gly with cyclin A) was 1.04 sites. For the same compound, the ΔH [10, 20] was -6.92 ± 0.01 kcal/mol, the ΔS [10, 20] was 2.04 ± 0.11 cal/mol/K and the ΔG ([10]; ITC, CDK2 Ala144Gly with cyclin A, ΔG = ΔH − TΔS) was -7.53 ± 0.03 kcal/mol. For the same compound, the Kd [11] was 31.7 ± 13.8 nM, the “binding to other CDKs tested” value ([12]; KINOMEscan panel of CDKs) was “no apparent binding” and the Kd ([12]; other CDKs) was over 3000 nM. For the same compound, the “higher affinity for CDK11 than other CDKs” value [12] was “at least 75 fold”, the Kd [13] was 556 ± 26 nM and the Kd [14] was 320 ± 66 nM. For the same compound, the “enhancement of binding of CDK2 to OTS964 in the presence versus absence of cyclin A” value ([15]; ITC KD) was 7 fold, the “N (sites)” value ([15]; ITC, 25°C, CDK2 wild-type with cyclin A) was 1.00 sites and the ΔH [15, 21] was -8.64 ± 1.06 kcal/mol. It also gave a ΔS [15, 21] of −2.64 ± 2.99 cal/mol/K, a ΔG ([15]; ITC, CDK2 wild-type with cyclin A, ΔG = ΔH − TΔS) of -7.85 ± 0.18 kcal/mol and a Kd ([15]; ITC, 25°C, CDK2 wild-type with cyclin A, n=2) of 1820 ± 500 nM. It also gave a Kd ([15]; ITC, CDK2 in the presence of cyclin A) of 1800 ± 500 nM, a Kd [16] of 65.4 ± 18 nM and a Kd [17] of 4980 ± 440 nM. The “N (sites)” value ([17]; ITC, 25°C, CDK2 Phe80Met with cyclin A) was 1.28 sites, the ΔH [17, 22] was -9.69 ± 0.08 kcal/mol and the ΔS [17, 22] was −8.23 ± 0.44 cal/mol/K. For the same compound, the ΔG ([17]; ITC, CDK2 Phe80Met with cyclin A, ΔG = ΔH − TΔS) was -7.24 ± 0.05 kcal/mol and the “more potent against CDK11 than against CDK7” value [18] was 10 X.

— paper PMC9722545 (Structure (London, England : 1993), 2022)
